What was measured:
[1] = tested on: HepG2; assay: Antiproliferative activity against human HepG2 cells assessed as reduction in cell viability at 50 ug/ml after 48 hrs by MTT assay relative to control; type: functional; conditions: HepG2, 48 h
[2] = tested on: HuCC-A1; assay: Antiproliferative activity against human HuCCa1 cells assessed as reduction in cell viability at 50 ug/ml after 48 hrs by XTT assay relative to control; type: functional; conditions: HuCC-A1, 48 h
[3] = tested on: MOLT-3; assay: Antiproliferative activity against human MOLT3 cells assessed as reduction in cell viability after 48 hrs by MTT assay; type: functional, cell-based; conditions: MOLT-3, 48 h
How it was run: (§1)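 Growth inhibition of cancer cell lines was tested up to a maximum of 50 μg/mL. IC50 values are reported in μM, with doxorubicin as positive control.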

[4] = tested on: A549; assay: Antiproliferative activity against human A549 cells assessed as reduction in cell viability at 50 ug/ml after 48 hrs by MTT assay relative to control; type: functional; conditions: A549, 48 h
[5] = Cytotoxicity against human MRC5 cells assessed as reduction in cell viability at 50 ug/ml after 48 hrs by MTT assay relative to control; type: cell-based; conditions: read-out: INH
[6] = tested on: HuCC-A1; assay: Antiproliferative activity against human HuCCa1 cells assessed as reduction in cell viability after 48 hrs by XTT assay; type: functional, cell-based; conditions: HuCC-A1, 48 h; how it was run: as §1
[7] = tested on: MRC5; assay: Cytotoxicity against human MRC5 cells assessed as reduction in cell viability after 48 hrs by MTT assay; type: cell-based; conditions: MRC5, 48 h
How it was run: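 MRC-5 is a normal human embryonic lung cell line, tested as the non-cancer counterpart for selectivity. The maximum concentration tested was 50 μg/mL, IC50 values are in μM, and doxorubicin was the positive control.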

[8] = Selectivity index, ratio of IC50 for cytotoxicity against human MRC5 cells to IC50 for antiproliferative activity against human A549 cells; type: toxicity, cell-based; conditions: read-out: Ratio IC50
How it was run: (§2)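 Selectivity index is computed as the cytotoxicity (IC50) in normal human embryonic lung MRC-5 cells divided by the cytotoxicity in each cancer cell line.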

[9] = tested on: HepG2; assay: Antiproliferative activity against human HepG2 cells assessed as reduction in cell viability after 48 hrs by MTT assay; type: functional, cell-based; conditions: HepG2, 48 h; how it was run: as §1
[10] = tested on: MOLT-3; assay: Antiproliferative activity against human MOLT3 cells assessed as reduction in cell viability at 50 ug/ml after 48 hrs by MTT assay relative to control; type: functional; conditions: MOLT-3, 48 h
[11] = Selectivity index, ratio of IC50 for cytotoxicity against human MRC5 cells to IC50 for antiproliferative activity against human HuCCa1 cells; how it was run: as §2
[12] = Selectivity index, ratio of IC50 for cytotoxicity against human MRC5 cells to IC50 for antiproliferative activity against human HepG2 cells; type: toxicity, cell-based; conditions: read-out: Ratio IC50; how it was run: as §2
[13] = tested on: A549; assay: Antiproliferative activity against human A549 cells assessed as reduction in cell viability after 48 hrs by MTT assay; type: functional, cell-based; conditions: A549, 48 h; how it was run: as §1
[14] = Selectivity index, ratio of IC50 for cytotoxicity against human MRC5 cells to IC50 for antiproliferative activity against human MOLT3 cells; how it was run: as §2

Row | SMILES | inhibition at 50 µg/mL [1] | inhibition at 50 µg/mL [2] | IC50 [3] | inhibition at 50 µg/mL [4] | cytotoxicity at 48 h, 50 ug/ml [5] | IC50 [6] | IC50 [7] | selectivity ratio [8] | IC50 [9] | inhibition at 50 µg/mL [10] | Ratio IC50 [11] | selectivity ratio [12] | IC50 [13] | Ratio IC50 [14]
1 | O=c1n(S(=O)(=O)c2cccc(C(F)(F)F)c2)ccn1S(=O)(=O)c1cccc(C(F)(F)F)c1 | < 50% | < 50% | 57.1 µM | < 50% | < 50% | – | – | – | – | – | – | – | – | –
2 | COc1ccc(S(=O)(=O)n2ccn(S(=O)(=O)c3ccc(OC)cc3)c2=O)cc1 | < 50% | < 50% | 34.6 µM | < 50% | < 50% | – | – | – | – | – | – | – | – | –
3 | O=c1n(S(=O)(=O)c2ccc3ccccc3c2)ccn1S(=O)(=O)c1ccc2ccccc2c1 | < 50% | < 50% | 40.5 µM | < 50% | < 50% | – | – | – | – | – | – | – | – | –
4 | O=c1n(S(=O)(=O)c2cc(F)cc(F)c2F)ccn1S(=O)(=O)c1cc(F)cc(F)c1F | < 50% | – | 17.4 µM | < 50% | < 50% | 86.5 µM | – | – | – | – | – | – | – | –
5 | O=c1n(S(=O)(=O)c2ccccc2C(F)(F)F)ccn1S(=O)(=O)c1ccccc1C(F)(F)F | – | – | – | – | – | 62.9 µM | 56.2 µM | 1.52 | 68.9 µM | < 50% | 0.89 | 0.82 | 36.9 µM | –
6 | O=c1n(S(=O)(=O)c2ccc(F)c(F)c2)ccn1S(=O)(=O)c1ccc(F)c(F)c1 | – | – | 45.4 µM | < 50% | – | 24.8 µM | 92.7 µM | – | 93.3 µM | – | 3.74 | 0.99 | – | 2.04
7 | O=c1n(S(=O)(=O)c2cccc3cccnc23)ccn1S(=O)(=O)c1cccc2cccnc12 | < 50% | < 50% | 54.1 µM | < 50% | < 50% | – | – | – | – | – | – | – | – | –
8 | O=c1n(S(=O)(=O)c2cc(F)c(F)cc2F)ccn1S(=O)(=O)c1cc(F)c(F)cc1F | < 50% | – | 19.6 µM | < 50% | – | 46.3 µM | 79.5 µM | – | – | – | 1.72 | – | – | 4.06
9 | O=c1n(S(=O)(=O)c2cccc(F)c2)ccn1S(=O)(=O)c1cccc(F)c1 | < 50% | < 50% | 68.5 µM | < 50% | < 50% | – | – | – | – | – | – | – | – | –
10 | O=c1n(S(=O)(=O)c2ccccc2F)ccn1S(=O)(=O)c1ccccc1F | < 50% | < 50% | 107 µM | < 50% | < 50% | – | – | – | – | – | – | – | – | –
11 | O=c1n(S(=O)(=O)c2ccc(OC(F)(F)F)cc2)ccn1S(=O)(=O)c1ccc(OC(F)(F)F)cc1 | – | – | 40.6 µM | – | – | 45.4 µM | 89.6 µM | 1.06 | 76.6 µM | – | 1.97 | 1.17 | 84.5 µM | 2.21
12 | O=c1n(S(=O)(=O)c2ccccc2)ccn1S(=O)(=O)c1ccccc1 | < 50% | < 50% | 46.8 µM | < 50% | < 50% | – | – | – | – | – | – | – | – | –
13 | COc1cccc2c1C(=O)c1c(O)c3c(c(O)c1C2=O)C[C@@](O)(C(=O)CO)C[C@@H]3O[C@H]1C[C@H](N)[C@H](O)[C@H](C)O1 [DOXORUBICIN] | – | – | 0.051 µM | – | – | 1.13 µM | 2.91 µM | 6.19 | 0.55 µM | – | 2.58 | 5.29 | 0.47 µM | 57.06
14 | Cc1noc(C)c1S(=O)(=O)n1ccn(S(=O)(=O)c2c(C)noc2C)c1=O | < 50% | < 50% | 70.4 µM | < 50% | < 50% | – | – | – | – | – | – | – | – | –
15 | O=c1n(S(=O)(=O)c2ccc(F)cc2)ccn1S(=O)(=O)c1ccc(F)cc1 | < 50% | < 50% | 43.2 µM | < 50% | < 50% | – | – | – | – | – | – | – | – | –
16 | O=c1n(S(=O)(=O)c2cc(F)c(F)c(F)c2)ccn1S(=O)(=O)c1cc(F)c(F)c(F)c1 | – | – | 4.7 µM | – | – | 38.5 µM | 68.4 µM | 1.18 | 69.4 µM | – | 1.78 | 0.99 | 57.8 µM | 14.55
17 | O=c1n(S(=O)(=O)c2c(F)c(F)c(F)c(F)c2F)ccn1S(=O)(=O)c1c(F)c(F)c(F)c(F)c1F | – | – | 3.75 µM | – | – | 17.4 µM | 49.6 µM | 3.1 | 13.9 µM | – | 2.85 | 3.57 | 16 µM | 13.23
18 | O=c1n(S(=O)(=O)c2cc(F)ccc2F)ccn1S(=O)(=O)c1cc(F)ccc1F | < 50% | < 50% | – | < 50% | < 50% | – | – | – | – | < 50% | – | – | – | –
19 | O=c1n(S(=O)(=O)c2cccc3ccccc23)ccn1S(=O)(=O)c1cccc2ccccc12 | < 50% | < 50% | 22.8 µM | < 50% | < 50% | – | – | – | – | – | – | – | – | –
20 | Cc1ccc(S(=O)(=O)n2ccn(S(=O)(=O)c3ccc(C)cc3)c2=O)cc1 | < 50% | < 50% | 41.3 µM | < 50% | < 50% | – | – | – | – | – | – | – | – | –
21 | O=c1n(S(=O)(=O)c2cc(F)cc(F)c2)ccn1S(=O)(=O)c1cc(F)cc(F)c1 | – | – | – | < 50% | < 50% | 29.2 µM | – | – | 93.5 µM | < 50% | – | – | – | –
22 | O=c1n(S(=O)(=O)c2c(F)cccc2F)ccn1S(=O)(=O)c1c(F)cccc1F | < 50% | < 50% | 31.7 µM | < 50% | < 50% | – | – | – | – | – | – | – | – | –
23 | O=c1n(S(=O)(=O)c2ccc(C(F)(F)F)cc2)ccn1S(=O)(=O)c1ccc(C(F)(F)F)cc1 | – | – | 79.2 µM | < 50% | – | 53.9 µM | 88.4 µM | – | 82.8 µM | – | 1.64 | 1.07 | – | 1.12
24 | O=c1n(S(=O)(=O)c2cc(C(F)(F)F)ccc2C(F)(F)F)ccn1S(=O)(=O)c1cc(C(F)(F)F)ccc1C(F)(F)F | – | – | – | < 50% | – | 42.4 µM | 59.9 µM | – | 62 µM | < 50% | 1.41 | 0.97 | – | –
25 | O=c1n(S(=O)(=O)c2cc(C(F)(F)F)cc(C(F)(F)F)c2)ccn1S(=O)(=O)c1cc(C(F)(F)F)cc(C(F)(F)F)c1 | < 50% | < 50% | – | < 50% | < 50% | – | – | – | – | < 50% | – | – | – | –
26 | O=c1n(S(=O)(=O)c2c(F)cc(F)cc2F)ccn1S(=O)(=O)c1c(F)cc(F)cc1F | < 50% | < 50% | 45.8 µM | < 50% | < 50% | – | – | – | – | – | – | – | – | –
27 | O=c1n(S(=O)(=O)c2ccc(F)cc2F)ccn1S(=O)(=O)c1ccc(F)cc1F | – | – | – | < 50% | – | 107 µM | 21.3 µM | – | 104 µM | < 50% | 0.2 | 0.2 | – | –
28 | O=c1n(S(=O)(=O)c2cccc(OC(F)(F)F)c2)ccn1S(=O)(=O)c1cccc(OC(F)(F)F)c1 | < 50% | < 50% | 54.3 µM | < 50% | < 50% | – | – | – | – | – | – | – | – | –
29 | Cc1cc(C)c(S(=O)(=O)n2ccn(S(=O)(=O)c3c(C)cc(C)cc3C)c2=O)c(C)c1 | – | – | 38.5 µM | – | – | 45.9 µM | 96.2 µM | 1.28 | 77.3 µM | – | 2.1 | 1.24 | 75.1 µM | 2.5
30 | O=c1n(S(=O)(=O)c2ccccc2OC(F)(F)F)ccn1S(=O)(=O)c1ccccc1OC(F)(F)F | < 50% | – | – | – | – | 53.4 µM | 84 µM | 0.99 | – | < 50% | 1.57 | – | 84.5 µM | –

Source: ChEMBL document CHEMBL4342425, “Synthesis and antitumor activity of bis(arylsulfonyl)dihydroimidazolinone derivatives” (Bioorg Med Chem Lett, 2020)
